SR-BI DiI-HDL act = SR-BI HDL lipid transfer activation. activation, % at 12.5 µM. hit rate 0.096% among 320,000. AID 504775. CHO ldlA[mSR-BI] cells, DiI-HDL uptake fluorescence, 3 h; 100 = double the neutral-control signal;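 active = mean replicate activation of at least 60% and every replicate at or above 60%; inconclusive = mean or all-replicate condition met, but not both; inactive = mean below 60% and not all replicates reaching 60%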
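Assay system: CHO ldlA[mSR-BI] cells, LDL receptor-null, SR-BI overexpressing; medium: Ham's F12 with 0.5% BSA, HEPES 25 mM, pH 7.4; also added: DiI-HDL 10 µg/mL; timing: 3 h uptake period with compound, 37 °C; signal: DiI fluorescence, bottom read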
SR-BI HDL uptake = blocks mouse SR-BI lipid uptake from DiI-HDL; Q61009; ldlA[mSR-BI] CHO cells, DiI-HDL uptake fluorescence, 3 h; inhibition, % at 12.5 µM; hit rate 0.96% among 320,000; AID 488896;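 active = mean replicate inhibition of at least 70% and a set share of replicates each scoring 70 or more; inconclusive = meets just one of the two criteria; inactive = fails both criteria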
Target sequence (Q61009 whole entry, looked up): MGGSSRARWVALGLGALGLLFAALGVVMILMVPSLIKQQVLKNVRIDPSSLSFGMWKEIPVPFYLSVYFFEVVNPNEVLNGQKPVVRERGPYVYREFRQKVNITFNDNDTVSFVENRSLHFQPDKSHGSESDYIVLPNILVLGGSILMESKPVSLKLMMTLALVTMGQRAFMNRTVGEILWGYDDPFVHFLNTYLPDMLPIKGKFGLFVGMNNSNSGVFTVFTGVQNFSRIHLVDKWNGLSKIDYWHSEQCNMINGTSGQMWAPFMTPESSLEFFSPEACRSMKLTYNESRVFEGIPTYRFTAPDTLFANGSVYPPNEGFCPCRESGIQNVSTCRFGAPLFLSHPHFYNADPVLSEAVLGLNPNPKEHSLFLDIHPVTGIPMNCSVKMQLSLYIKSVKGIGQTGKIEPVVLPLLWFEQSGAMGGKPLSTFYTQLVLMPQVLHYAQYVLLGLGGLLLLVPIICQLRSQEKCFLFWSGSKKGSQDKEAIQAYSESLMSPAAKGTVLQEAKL
Vif imaging = inhibitors of HIV Vif. HEK293T cells, Vif self-association by quenched fluorescence, imaging, 24 h. inhibition, % at 7.49 µM. hit rate 0.35% among 340,000; in the data active = inhibition above about 50%, passing the limit was not always enough; inconclusive = no clear call, values can overlap the other calls; inactive = below about 31%
V-ATPase pH = alters yeast V-ATPase proton transport; S. cerevisiae, pHLuorin cytosolic pH fluorescence; response, % at 10 µM; hit rate 0.37% among 350,000; AID 504577; in the data active = response mostly above about 7.3%, no sharp cut-off; inactive = mostly below about 5.4%; also: actives read high
NTR1 ag = agonists of human neurotensin receptor NTR1 | NTR1-U2OS beta-arrestin-GFP spot imaging, agonist mode | hit rate 0.17% among 330,000 | P30989 | activation, % at 20 µM;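 active = activation at or above 40% of the spot to cytoplasm intensity ratio, with at least 20 cells analyzed; inconclusive = wells under 20 cells, flagged as cytotoxic or low count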
CaV13 FRET inh = Primary screen for inhibitors of IQ motif and Ca2+-dependent inactivation inhibitor domain binding in CACNA1D, Förster resonance energy transfer in living cells, …; hit rate 0.098% among 340,000; HEK cells, CFP/YFP FRET ICDI-IQ, plate reader, 10 min; percent FRET-ratio fall versus neutral wells; inhibition, % at 12.3 µM;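 active = mean replicate inhibition of at least 30% and at least 1% of replicates passing that level; inconclusive = only one of the two criteria is met; inactive = neither criterion is met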
Hits are given with their value; 0 = inactive; ? = inconclusive; - = not tested or not shown; + = active, no number. Only some compounds are listed: those with a hit (about 1.7% of all), similar ones and a draw of the others.

SMILES | SR-BI DiI-HDL act | SR-BI HDL uptake | Vif imaging | V-ATPase pH | NTR1 ag | CaV13 FRET inh
Cc1ccc(OCCN2C(=O)CSC2=O)cc1 | 0 | 0 | 0 | 0 | 0 | 0
COC(=O)c1[nH]c2cc(C)ccc2c1NC(=O)CN1CCN(c2ccccc2OC)CC1 | 0 | 76 | 0 | 0 | 0 | -
O=c1c(N=Nc2ccc(O)cc2)c(-c2ccccc2)[nH]n1-c1ccc([N+](=O)[O-])cc1 | 0 | 107.3 | 0 | 0 | 0 | 0
COC(=O)C1=CN(CC2CCCO2)C=C(C(=O)OC)C1c1cccc(O)c1 (stereo not given) | 0 | 0 | 0 | 0 | 0 | 83
S=C(NCC1CCCO1)N1CCN(Cc2ccccc2Cl)CC1 (stereo not given) | 0 | 0 | 0 | 0 | 0 | +
Cc1ncc(CO)c(/C=N/NC(=O)c2cc3c(s2)CCCC3)c1O | 0 | 104.1 | 0 | 0 | 0 | 0
Cc1cc(NC(=O)c2cc(-c3ccncc3)nc3c(C)cccc23)no1 | 0 | 71 | 0 | 0 | 0 | 0
Oc1ccc2ccccc2c1/C=N/Nc1ccccc1 | 0 | 0 | 0 | 0 | 0 | 0
COc1ccc(CC(=O)O)cc1O | 0 | 0 | 0 | 0 | 0 | 0
O=C(Nc1cccc2c1CCCC2)c1cc([N+](=O)[O-])ccc1Cl | 0 | 0 | 0 | 9.7 | 0 | 0
O=S(=O)(Nc1ccc2c3c(cccc13)CC2)c1ccccc1 | - | - | 0 | 0 | - | 0
CCC(C)NC(=O)c1cc2c(=O)n(CC)c3ccccc3c2s1 (stereo not given) | 0 | 74 | 0 | 0 | 0 | 0
CCCCC(CC)CNC(=O)c1cccs1 (stereo not given) | 0 | 0 | 0 | 0 | 0 | 0
CCC1(C)Cc2c(C#N)c(SC)nc(N3CCOCC3)c2CO1 (stereo not given) | - | - | 52.8 | 0 | 0 | 0
Cc1cc(/C=C2\C(=N)N3N=C(C(C)C)SC3=NC2=O)c(C)n1Cc1ccccc1 | 0 | 0 | 0 | 0 | 0 | 0
CCOC(=O)C=Nc1c(N)n(C)c(=O)n(C)c1=O | 0 | 0 | 0 | 0 | 0 | 0
COc1ccccc1NC(=O)Cn1c(O)c(N=NC(=O)c2ccccc2O)c2ccccc21 | 0 | 0 | 116 | 0 | 0 | 0
CCN1C/C(=C/c2ccc(OC)c(O)c2)C(=O)/C(=C/c2ccc(OC)c(O)c2)C1 | 0 | 0 | 0 | 0 | 0 | 0
Cc1cccc(C(=O)Nc2cccc(C(=O)N/N=C/c3ccc4c(c3)OCO4)c2)c1 | 0 | 0 | 0 | 0 | 0 | 0
CN(c1ccccc1)c1nc(N2CCCC2)nc(-n2ccnc2)n1 | - | - | - | 0 | 0 | 0
Cc1cc(S(=O)(=O)ON2C(=O)c3ccccc3C2=O)ccc1F | 0 | 0 | 0 | 11.1 | - | 0
CCCCCOc1ccc(Br)cc1CSC(=N)N | 0 | 0 | - | 0 | - | 0
CC[C@@H]1[C@H]2CCCC(=O)N3CC[C@@H](C[C@@H]1Nc1ccccc1)[C@@H]23 | 0 | 0 | 0 | 0 | 0 | 0
CCOc1ccccc1/C=C/c1onc(C)c1S(=O)(=O)N1CCC(C(=O)N2CCCCCC2)CC1 | 0 | 92.1 | 0 | 0 | 0 | 0
CCC(C)NC(=O)CSc1nnc(-c2cc(-c3ccc(C)cc3)nc3ccccc23)n1N (stereo not given) | 0 | 86 | 0 | 0 | 0 | 0
SMILES | SR-BI DiI-HDL act | SR-BI HDL uptake | Vif imaging | V-ATPase pH | NTR1 ag | CaV13 FRET inh
Cc1ccc2cccc(Oc3ncnc4sc(C)c(C)c34)c2n1 | 0 | 77 | 0 | 0 | 0 | 0
COC(=O)c1cc2c(-c3ccccc3)cc3ccccn3c-2c1C(=O)OC | 0 | 85 | 0 | 0 | 0 | -
Cc1cccc(N(C(=O)CCC(=O)Nc2ccccn2)C(C(=O)NC(C)C)c2ccc(F)cc2)c1 (stereo not given) | 0 | 0 | 0 | 0 | 0 | 0
COc1ccc(-n2c(SCC(=O)N3CCCC(C)C3)nnc2-c2cccnc2)cc1 (stereo not given) | 0 | 0 | 0 | 0 | 0 | -
C=CCN=C1NC(c2ccccc2C(F)(F)F)C(C(=O)OC)=C(C)N1Cc1ccc(C(F)(F)F)cc1 (stereo not given) | - | - | - | - | - | 0
CCCNC(=O)/C=C/C(=O)O | 0 | 0 | 0 | 0 | 0 | 0

Screens: PubChem BioAssay, several laboratories
